# Experiments:
# [1] = tested on: Canis familiaris; assay: Effect of compound on the renal blood flow (RBF) in alpha-blocked anesthetized dogs at a dose of 100 nmol after SCH 23390.; type: functional, Canis lupus familiaris, Kidney
# In short: (§1)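 Phenoxybenzamine α-blocked anesthetized dogs, N=4-5/group (dopamine N=18). Doses given as renal-artery boluses; Δ renal blood flow in mL/min, mean ± SEM. SCH 23390 infused at 0.5 µg/kg/min iv, with doses repeated 5 min after infusion onset. After ≥1.5 h recovery, propranolol was given at 0.5 mg/kg ia over 15 min. The combined condition repeated SCH 23390 infusion with propranolol present.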
# [2] = tested on: Canis familiaris; assay: Compound was tested for the renal vasodilatory activity in anesthetized dog.; type: functional, Canis lupus familiaris; parameters: unit not given here
# In short: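 Dogs anesthetized and α-blocked with phenoxybenzamine, with saline infused iv during blockade. Four ascending bolus doses (3-10000 nmol) given into the renal artery in 0.2 mL isotonic saline, one test compound per dog. Maximal rise in renal blood flow was taken as % of each dog's response to 100 nmol dopamine. ED30 is the dose raising flow by 30%.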
# [3] = tested on: Canis familiaris; assay: Effect of compound on the renal blood flow (RBF) in alpha-blocked anesthetized dogs at a dose of 100 nmol after propranolol; type: functional, Canis lupus familiaris, Kidney; in short: as §1
# [4] = tested on: Canis familiaris; assay: Effect of compound on the renal blood flow (RBF) in alpha-blocked anesthetized dogs at a dose of 300 nmol after SCH 23390+propranolol; type: functional, Canis lupus familiaris, Kidney; in short: as §1
# [5] = tested on: Canis familiaris; assay: Effect of compound on the renal blood flow (RBF) in alpha-blocked anesthetized dogs at a dose of 1000 nmol after SCH 23390+propranolol; type: functional, Canis lupus familiaris, Kidney; in short: as §1
# [6] = tested on: Canis familiaris; assay: Effect of compound on the renal blood flow (RBF) in alpha-blocked anesthetized dogs at a dose of 300 nmol after SCH 23390.; type: functional, Canis lupus familiaris, Kidney; in short: as §1
# [7] = tested on: Canis familiaris; assay: Effect of compound on the renal blood flow (RBF) in alpha-blocked anesthetized dogs at a dose of 1000 nmol after propranolol; type: functional, Canis lupus familiaris, Kidney; in short: as §1
# [8] = tested on: Canis familiaris; assay: Effect of compound on the renal blood flow (RBF) in alpha-blocked anesthetized dogs at a dose of 300 nmol after propranolol; type: functional, Canis lupus familiaris, Kidney; in short: as §1
# [9] = tested on: Canis familiaris; assay: Effect of compound on the renal blood flow (RBF) in alpha-blocked anesthetized dogs at a dose of 1000 nmol after SCH 23390.; type: functional, Canis lupus familiaris, Kidney; in short: as §1
# [10] = tested on: Canis familiaris; assay: Effect of compound on the renal blood flow (RBF) in alpha-blocked anesthetized dogs at a dose of 3000 nmol after propranolol; type: functional, Canis lupus familiaris, Kidney; in short: as §1
# [11] = tested on: Canis familiaris; assay: Effect of compound on the renal blood flow (RBF) in alpha-blocked anesthetized dogs at a dose of 10000 nmol after SCH 23390+propranolol; type: functional, Canis lupus familiaris, Kidney; in short: as §1
# [12] = tested on: Canis familiaris; assay: Effect of compound on the renal blood flow (RBF) in alpha-blocked anesthetized dogs at a dose of 3000 nmol after SCH 23390+propranolol; type: functional, Canis lupus familiaris, Kidney; in short: as §1
# [13] = tested on: Canis familiaris; assay: Effect of compound on the renal blood flow (RBF) in alpha-blocked anesthetized dogs at a dose of 3000 nmol after SCH 23390.; type: functional, Canis lupus familiaris, Kidney; in short: as §1
# [14] = tested on: Canis familiaris; assay: Effect of compound on the renal blood flow (RBF) in alpha-blocked anesthetized dogs at a dose of 10000 nmol after propranolol; type: functional, Canis lupus familiaris, Kidney; in short: as §1
# [15] = tested on: Canis familiaris; assay: Effect of compound on the renal blood flow (RBF) in alpha-blocked anesthetized dogs at a dose of 10000 nmol after SCH 23390.; type: functional, Canis lupus familiaris, Kidney; in short: as §1
# [16] = tested on: Canis familiaris; assay: Effect of compound on the renal blood flow (RBF) in alpha-blocked anesthetized dogs at a dose of 100 nmol after SCH 23390+propranolol; type: functional, Canis lupus familiaris, Kidney; in short: as §1
compound,measurement,setting,value
Cl.NCCc1ccc(O)c(O)c1Cl,RBF,[1],4 mL/min
same,ED30,[2],13.5
same,RBF,[3],43 mL/min
CCNCCc1ccc(O)c(O)c1Cl.Cl,RBF,[4],2 mL/min
same,RBF,[5],2 mL/min
same,RBF,[6],22 mL/min
same,RBF,[7],40 mL/min
same,RBF,[8],25 mL/min
same,ED30,[2],67.4
same,RBF,[9],32 mL/min
CCCNCCc1ccc(O)c(O)c1Cl.Cl,RBF,[10],11 mL/min
same,RBF,[11],5 mL/min
same,RBF,[12],2 mL/min
same,RBF,[13],11 mL/min
same,RBF,[14],17 mL/min
same,ED30,[2],2166
same,RBF,[15],17 mL/min
CNCCc1ccc(O)c(O)c1Cl.Cl,RBF,[1],8 mL/min
same,RBF,[6],15 mL/min
same,RBF,[8],49 mL/min
same,ED30,[2],11.5
same,RBF,[3],34 mL/min
NCCc1ccc(O)c(O)c1 [DOPAMINE],RBF,[1],15 mL/min
same,RBF,[16],14 mL/min
same,RBF,[3],69 mL/min

# From ChEMBL document CHEMBL1123534, “Synthesis and renal vasodilator activity of 2-chlorodopamine and N-substituted derivatives” (1986)
